Source: ChEMBL document CHEMBL2440072, “Identification, biological characterization and pharmacophoric analysis of a new potent and selective NK1 receptor antagonist clinical candidate” (Bioorg Med Chem, 2013)

How the values were obtained:
[1] = molecular target: T1, Substance-P receptor (Homo sapiens, UniProt P25103); assay: Antagonist activity at NK1 receptor (unknown origin)
[2] = molecular target: T1, Substance-P receptor; assay: Displacement of [3H]SP from human recombinant NK1 receptor expressed in CHO cells after 40 mins by scintillation counting analysis; format: cell-based
Summary of the method: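 Membranes from hNK1-CHO cells (8 µg protein) with [3H]-SP 0.5 nM in HEPES pH 7.4, 3 mM MnCl2, 0.02% BSA. Compound 1 pM–1 µM final, 40 min at room temperature. Nonspecific binding with 1 µM SP. Filtration through PEI-soaked GF/B filters, scintillation counting. IC50 fitted with slope fixed at unity, converted to Ki by Cheng-Prusoff; duplicates.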

[3] = Oral bioavailability in rat at 1 mg/kg; format: ADME, organism-based; conditions: in vivo
Summary of the method: (§1)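 Rat and dog pharmacokinetics derived from plasma concentrations after 0.5 mg/kg i.v. and 1 mg/kg oral dosing.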

[4] = Ratio of drug uptake in brain to plasma in rat at 1 mg/kg, iv after 5 mins; format: ADME, organism-based; set-up: dose 1 mg/kg, route intravenous; conditions: read-out: BPR
Summary of the method: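 Rat brain and plasma levels measured 5 min after 1 mg/kg i.v. dose; brain/plasma ratio calculated.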

[5] = Plasma clearance in dog at 0.5 mg/kg, iv and 1 mg/kg, po; format: ADME, organism-based, Canis lupus familiaris; summary of the method: as §1
[6] = Half life in rat at 0.5 mg/kg, iv and 1 mg/kg, po; format: ADME, organism-based; conditions: in vivo; summary of the method: as §1
[7] = Plasma clearance in rat at 0.5 mg/kg, iv and 1 mg/kg, po; format: ADME, organism-based; summary of the method: as §1
[8] = Oral bioavailability in dog at 1 mg/kg; format: ADME, organism-based, Canis lupus familiaris; conditions: in vivo; summary of the method: as §1
[9] = Half life in dog at 0.5 mg/kg, iv and 1 mg/kg, po; format: ADME, organism-based, Canis lupus familiaris; conditions: in vivo; summary of the method: as §1
[10] = Volume of distribution at steady state in dog at 0.5 mg/kg, iv and 1 mg/kg, po; format: ADME, organism-based, Canis lupus familiaris; conditions: in vivo, read-out: Vdss; summary of the method: as §1
[11] = Volume of distribution at steady state in rat at 0.5 mg/kg, iv and 1 mg/kg, po; format: ADME, organism-based; conditions: in vivo, read-out: Vdss; summary of the method: as §1
[12] = molecular target: T1, Substance-P receptor; conditions: CHO
[13] = system: Callithrix jacchus; assay: Anxiolytic activity in marmoset human threat test model assessed as reduction in number of postures at 0.3 mg/kg, po preincubated for 1 hr followed by compound wash out for 3 days relative to vehicle-treated control; format: functional; set-up: scale not given: the % may be the effect or the level left
Summary of the method: (§2)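 Marmosets, both sexes, >2 years, 300–500 g, preselected for ≥10 postures in 2 min. Oral dosing 0.3–10 mg/kg (1 ml/kg) in 0.5% methocel with 1% DMSO, 1 h before a human-observer threat test. Blind random crossover, ≥3 day washout, 4–7 animals. Postures counted; paired t-test against matched vehicle.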

[14] = Ratio of drug uptake in brain to plasma in Mongolian gerbil at 1 mg/kg, po; format: ADME, organism-based, Meriones unguiculatus; set-up: dose 1 mg/kg, route oral
Summary of the method: (§3)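 Gerbils given 1 mg/kg orally; total brain concentration and brain/plasma ratio determined.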

[15] = system: Meriones unguiculatus; assay: Ex vivo NK1 receptor occupancy in Mongolian gerbil striatum assessed as inhibition of [3H]-GR205171 binding at 1 mg/kg, po by autoradiography; format: functional
Summary of the method: (§4)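 Gerbils dosed orally (0.1–1 mg/kg) 1 h before, killed after social interaction testing. Unwashed 12 µm coronal sections incubated 10 min with 0.3 nM [3H]-GR205171; nonspecific binding with 100 nM GR205171. Imaging-plate exposure 10 days. Occupancy = 100% minus specific binding ratio treated/vehicle in striatum; 3 animals per group.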

[16] = system: Callithrix jacchus; assay: Anxiolytic activity in marmoset human threat test model assessed as reduction in number of postures at 10 mg/kg, po preincubated for 1 hr followed by compound wash out for 3 days relative to vehicle-treated control; format: functional; set-up: scale not given: the % may be the effect or the level left; summary of the method: as §2
[17] = Inhibition of sigma2 receptor (unknown origin); set-up: species or system Homo sapiens
[18] = system: Meriones unguiculatus; assay: Ex vivo NK1 receptor occupancy in Mongolian gerbil striatum assessed as inhibition of [3H]-GR205171 binding at 0.1 mg/kg, po by autoradiography; format: functional; summary of the method: as §4
[19] = system: Meriones unguiculatus; assay: Toxicity in Mongolian gerbil assessed as locomotor activity at 0.1 to 1 mg/kg, po after 1 hr; format: organism-based; set-up: dose 0.1-1 mg/kg, route oral; conditions: in vivo
[20] = system: Meriones unguiculatus; assay: Inhibition of GR73632-induced tapping behavior in sc dosed Mongolian gerbil foot tapping model administered 1 hr prior to GR73632 challenge; format: functional; conditions: read-out: ID50
[21] = Drug uptake in Mongolian gerbil brain at 1 mg/kg, po; format: ADME, organism-based, Meriones unguiculatus; set-up: dose 1 mg/kg, route oral; conditions: in vivo; summary of the method: as §3
[22] = Displacement of [3H]GR205171 from marmoset cerebral striatum NK1 receptor after 60 mins by scintillation counting analysis; set-up: species or system Callithrix jacchus
Summary of the method: (§5)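 Brain membranes used: gerbil cortex/striatum (0.055 mg protein) or marmoset striatum (0.080 mg). Radioligand [3H]-GR205171 0.2 nM, compound 1 pM–1 µM final, in HEPES pH 7.4, MnCl2, BSA plus protease inhibitors. Incubation 60 min at room temperature; nonspecific binding with 1 µM GR205171. Filtration on GF/C, scintillation counting; LIGAND fit, duplicates.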

[23] = system: Meriones unguiculatus; assay: Ex vivo NK1 receptor occupancy in Mongolian gerbil striatum assessed as inhibition of [3H]-GR205171 binding at 0.3 mg/kg, po by autoradiography; format: functional; summary of the method: as §4
[24] = molecular target: Substance-P receptor (Meriones unguiculatus, UniProt Q5DUB1); assay: Displacement of [3H]GR205171 from Mongolian gerbil brain NK1 receptor after 60 mins by scintillation counting analysis; summary of the method: as §5
[25] = system: Meriones unguiculatus; assay: Inhibition of GR73632-induced tapping behavior in po dosed Mongolian gerbil foot tapping model administered 24 hrs prior to GR73632 challenge; format: functional; conditions: read-out: ID50 (the source's name)
Summary of the method: (§6)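 Male gerbils (50–70 g) dosed orally (10 ml/kg) in 0.5% methocel with 5% DMSO, 1, 4, 8 or 24 h before icv GR73632 (3 pmol/5 µl) given under brief isoflurane. Hind foot tapping timed for 3 min; ≥7 animals per treatment.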

[26] = system: Meriones unguiculatus; assay: Antidepressant activity in Mongolian gerbil assessed as increase in social interaction time at 0.3 mg/kg, po after 1 hr (reference value: 21.2 +/- 2.9 secs); format: functional
[27] = system: Meriones unguiculatus; assay: Inhibition of GR73632-induced tapping behavior in po dosed Mongolian gerbil foot tapping model administered 1 hr prior to GR73632 challenge; format: functional; conditions: read-out: ID50 (the source's name); summary of the method: as §6
[28] = molecular target: Sigma non-opioid intracellular receptor 1 (Homo sapiens, UniProt Q99720); assay: Inhibition of sigma1 receptor (unknown origin)
[29] = system: Meriones unguiculatus; assay: Antidepressant activity in Mongolian gerbil assessed as increase in social interaction time at 0.1 mg/kg, po after 1 hr (reference value: 21.2 +/- 2.9 secs); format: functional
[30] = system: Meriones unguiculatus; assay: Inhibition of GR73632-induced tapping behavior in po dosed Mongolian gerbil foot tapping model administered 8 hrs prior to GR73632 challenge; format: functional; conditions: read-out: ID50 (the source's name); summary of the method: as §6
[31] = system: Meriones unguiculatus; assay: Inhibition of GR73632-induced tapping behavior in po dosed Mongolian gerbil foot tapping model administered 4 hrs prior to GR73632 challenge; format: functional; conditions: read-out: ID50 (the source's name); summary of the method: as §6
[32] = system: Callithrix jacchus; assay: Anxiolytic activity in marmoset human threat test model assessed as reduction in number of postures at 3 mg/kg, po preincubated for 1 hr followed by compound wash out for 3 days relative to vehicle-treated control; format: functional; set-up: scale not given: the % may be the effect or the level left; summary of the method: as §2
[33] = system: Meriones unguiculatus; assay: Antidepressant activity in po dosed Mongolian gerbil assessed as increase in social interaction time after 1 hr; format: functional, organism-based
[34] = Inhibition of sodium channel site2 (unknown origin); set-up: species or system Homo sapiens
[35] = molecular target: Platelet-activating factor receptor (Homo sapiens, UniProt P25105); assay: Inhibition of platelet activating factor receptor (unknown origin)
[36] = system: Callithrix jacchus; assay: Anxiolytic activity in po dosed marmoset human threat test model assessed as reduction in number of postures preincubated for 1 hr followed by compound wash out for 3 days; format: functional, organism-based; summary of the method: as §2
[37] = system: Callithrix jacchus; assay: Anxiolytic activity in marmoset human threat test model assessed as reduction in number of postures at 1 mg/kg, po preincubated for 1 hr followed by compound wash out for 3 days relative to vehicle-treated control; format: functional; set-up: scale not given: the % may be the effect or the level left; summary of the method: as §2
[38] = system: Meriones unguiculatus; assay: Inhibition of GR73632-induced tapping behavior in po dosed Mongolian gerbil foot tapping model administered 1 to 24 hrs prior to GR73632 challenge; format: functional, organism-based; summary of the method: as §6
[39] = system: Meriones unguiculatus; assay: Antidepressant activity in Mongolian gerbil assessed as increase in social interaction time at 1 mg/kg, po after 1 hr (reference value: 21.2 +/- 2.9 secs); format: functional

T1 sequence (P25103 whole entry): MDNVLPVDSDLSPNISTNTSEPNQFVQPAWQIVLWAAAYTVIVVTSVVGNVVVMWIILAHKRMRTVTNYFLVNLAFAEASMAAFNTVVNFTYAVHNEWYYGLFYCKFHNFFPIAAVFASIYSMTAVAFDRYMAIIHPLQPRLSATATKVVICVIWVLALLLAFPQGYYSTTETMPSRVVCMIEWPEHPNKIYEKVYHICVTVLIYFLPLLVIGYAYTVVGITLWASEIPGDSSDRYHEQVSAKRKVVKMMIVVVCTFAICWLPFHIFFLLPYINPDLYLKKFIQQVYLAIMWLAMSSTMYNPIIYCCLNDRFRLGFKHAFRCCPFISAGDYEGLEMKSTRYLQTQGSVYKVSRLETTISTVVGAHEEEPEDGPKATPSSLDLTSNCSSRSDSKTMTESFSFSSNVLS
Chain of Substance-P receptor (Meriones unguiculatus, UniProt Q5DUB1) (Q5DUB1 whole entry): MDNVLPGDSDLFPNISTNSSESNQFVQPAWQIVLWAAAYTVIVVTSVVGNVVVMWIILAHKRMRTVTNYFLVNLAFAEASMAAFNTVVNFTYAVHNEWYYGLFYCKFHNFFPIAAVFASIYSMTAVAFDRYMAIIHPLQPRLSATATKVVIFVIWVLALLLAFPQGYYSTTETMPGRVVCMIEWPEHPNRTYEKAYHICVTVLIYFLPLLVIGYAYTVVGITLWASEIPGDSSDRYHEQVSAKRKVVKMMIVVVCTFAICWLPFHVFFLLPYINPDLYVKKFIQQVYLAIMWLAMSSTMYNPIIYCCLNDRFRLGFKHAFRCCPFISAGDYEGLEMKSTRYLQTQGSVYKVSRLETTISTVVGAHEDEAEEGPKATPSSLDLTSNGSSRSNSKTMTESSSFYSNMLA
Chain of Sigma non-opioid intracellular receptor 1 (Q99720 whole entry): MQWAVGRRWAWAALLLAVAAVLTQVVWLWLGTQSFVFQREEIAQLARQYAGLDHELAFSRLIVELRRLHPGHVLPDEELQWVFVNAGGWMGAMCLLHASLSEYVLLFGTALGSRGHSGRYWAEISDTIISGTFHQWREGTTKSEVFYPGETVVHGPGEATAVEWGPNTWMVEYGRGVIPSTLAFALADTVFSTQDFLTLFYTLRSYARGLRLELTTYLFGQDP
Chain of Platelet-activating factor receptor (P25105 whole entry): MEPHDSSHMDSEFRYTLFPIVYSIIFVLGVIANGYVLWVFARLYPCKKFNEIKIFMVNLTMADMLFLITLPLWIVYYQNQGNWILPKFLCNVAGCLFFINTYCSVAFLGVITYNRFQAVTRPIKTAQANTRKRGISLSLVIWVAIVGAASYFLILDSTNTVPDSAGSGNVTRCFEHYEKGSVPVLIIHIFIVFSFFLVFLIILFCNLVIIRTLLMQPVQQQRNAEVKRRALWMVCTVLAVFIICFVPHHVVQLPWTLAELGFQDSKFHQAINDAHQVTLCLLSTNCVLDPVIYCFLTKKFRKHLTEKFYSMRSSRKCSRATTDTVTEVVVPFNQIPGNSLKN

For `COc1ccccc1CN1CN2CCCC1C2c1ccccc1` (configuration not stated), the IC50 [1] was 0.61 nM.

`Cc1cc(F)ccc1[C@H]1C[C@H](N2CCN3C(=O)CC[C@@H]3C2)CCN1C(=O)N(C)[C@H](C)c1cc(C(F)(F)F)cc(C(F)(F)F)c1` showed a Ki [2] of 0.138 nM.

For `Cc1cc(F)ccc1[C@H]1C[C@@H](N2CCN3C(=O)CC[C@@H]3C2)CCN1C(=O)N(C)[C@H](C)c1cc(C(F)(F)F)cc(C(F)(F)F)c1`, the Ki [2] was 0.2 nM.

For `Cc1cc(F)ccc1[C@H]1C[C@H](N2CCN3C(=O)CC[C@H]3C2)CCN1C(=O)N(C)[C@H](C)c1cc(C(F)(F)F)cc(C(F)(F)F)c1`, the bioavailability [3] was 19%, the Kp at 5 min [4] was 0.9 and the clearance [5] was 11 mL/min/kg. It also gave a Ki [2] of 0.0646 nM, a half-life [6] of 2.8 h and a clearance [7] of 25 mL/min/kg. For the same compound, the bioavailability [8] was 28%, the half-life [9] was 5.1 h and the Vd [10] was 2 L/kg. It also gave a Vd [11] of 3.4 L/kg and a pKb [12] of 10.5.

`COc1ccc(-n2cnnn2)cc1CN[C@H]1CCCN[C@H]1c1ccccc1` showed an IC50 [1] of 0.04 nM.

For `CC(=O)N1CCN([C@H]2CCN(C(=O)N(C)[C@H](C)c3cc(C(F)(F)F)cc(C(F)(F)F)c3)[C@@H](c3ccc(F)cc3C)C2)CC1` [CASOPITANT], the clearance [7] was 37 mL/min/kg, the bioavailability [8] was 34% and the Vd [11] was 3.2 L/kg.

`Cc1ccccc1-c1cc(N2CCN(C)CC2)ncc1N(C)C(=O)C(C)(C)c1cc(C(F)(F)F)cc(C(F)(F)F)c1` [NETUPITANT] showed an IC50 [1] of 0.95 nM.

`Cc1cc(F)ccc1[C@H]1C[C@@H](N2CCN3C(=O)CC[C@H]3C2)CCN1C(=O)N(C)[C@H](C)c1cc(C(F)(F)F)cc(C(F)(F)F)c1` [ORVEPITANT] showed an Activity [13] of 11.8%, a Kp [14] of 1.2 and an Occ [15] of 95.2%. For the same compound, the bioavailability [3] was 17%, the Kp at 5 min [4] was 1.2 and the clearance [5] was 6 mL/min/kg. For the same compound, the Ki [2] was 0.0631 nM, the Activity [16] was 46.4% and the Ki [17] was 3260 nM. The Occ [18] was 47.8%, the Activity [19] was “Non-toxic” and the ED50 [20] was 0.07 mg/kg. The Drug uptake [21] was 91 ng/g, the pKi [22] was 10.4 and the Occ [23] was 74.6%. The Ki [24] was 0.0316 nM, the ED50 [25] was 3.36 mg/kg and the Time [26] was 27.3 s. For the same compound, the ED50 [27] was 0.11 mg/kg, the Ki [28] was 940 nM and the half-life [6] was 2.3 h. The clearance [7] was 29 mL/min/kg, the Time [29] was 22.1 s and the bioavailability [8] was 55%. The half-life [9] was 6.1 h, the ED50 [30] was 0.09 mg/kg and the ED50 [31] was 0.09 mg/kg. The Activity [32] was 36.6%, the Activity [33] was “Dose-dependent effect” and the Ki [34] was 4540 nM. The Ki [35] was 2270 nM, the Activity [36] was “Dose-dependent effect” and the Vd [10] was 2 L/kg. It also gave a Vd [11] of 3.7 L/kg, an Activity [37] of 34.9% and a pKb [12] of 10.3. For the same compound, the Activity [38] was “Dose-dependent effect” and the Time [39] was 33.1 s.
